Source: PubChem BioAssay (several laboratories)
CD11b adhes inh – inhibitors of CD11b/CD18 adhesion to fibrinogen, primary screen, K562 cells, luminescence; inhibition, % at 10 µM; actives 0.54% (n = 93,000); Integrin beta-2 (Homo sapiens) + Integrin alpha-M (Homo sapiens), P05107+P11215; ATPlite luminescence; Mn2+ added to activate the integrin;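 active = primary inhibition of 50% or more at 10 µM, then 40% or more on retest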
EphB4 ephrin blk – EphB4-ephrin-B2 interaction antagonists, primary screen, biochemical, TNYL-RAW peptide probe, fluorescence polarization | inhibition, % at 7 µM | actives 0.15% (n = 97,000) | Ephrin type-B receptor 4 (Homo sapiens), P54760 | AID 720, 2007 | EphB4 LBD / TNYL-RAW-Alexa532 peptide;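 active = inhibition above the screen-wide mean inhibition plus 3 SD, cut at about 15% in these data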;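 note: 0% = DMSO wells and 100% = excess unlabeled TNYL-RAW peptide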
Rev-RRE block – HIV-1 Rev-RRE binding inhibitors, primary screen, biochemical, FRET, protein-RNA interaction; inhibition, % at 8 µM; Rev peptide-RRE RNA binding; P05866; actives 0.79% (n = 97,000);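 active = inhibition above the screen-wide mean plus 3 SD, cut at about 35% in these data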;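 note: 0% = median DMSO wells and 100% = median Neomycin B control wells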
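Test system – labelled RRE RNA duplex and labelled Rev peptide · Reagent – labelled Rev peptide · Doses – one concentration, 8 µM nominal · Incubation – 5 + 15 min at 25 °C · Signal – FRET fluorescence readout · Read-out basis – % inhibition of FRET ratio versus controls · Control set – DMSO wells as 0% and neomycin B wells as 100% inhibition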
Smad3 FoxH1 inh – Smad3/FoxH1 peptide binding inhibitors, primary screen, biochemical, TR-FRET; Mothers against decapentaplegic homolog 3 (Homo sapiens), P84022; TR-FRET Smad3/Dy647-FoxH1 peptide binding, europium anti-His; inhibition, % at 25 µM; actives 0.29% (n = 88,000); AID 630, 2007;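 active = compounds that reduce the energy-transfer binding signal between the protein and its labelled peptide by more than half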;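 note: 0% = Smad3 plus labelled peptide maximal FRET and 100% = peptide-only background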
Phagocyt inh – inhibitors of macrophage phagocytosis, primary screen, imaging, J774A.1 cells, IgG beads; AID 1029, 2008; J774A.1 macrophage IgG-bead phagocytosis; inhibition, % at 5 µM; actives 0.07% (n = 110,000);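 active = inhibition above the mean of the plate negative controls plus 5 SD, cut at about 13% in these data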;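 note: phagocytic index as fraction of beads internalized from green versus red external bead signal; plate controls were DMSO negative control for no effect and cytochalasin-D positive control for full effect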
Mac1 fbg enh – enhancers of CD11b/CD18 adhesion to fibrinogen, primary screen, K562 cells, luminescence. actives 0.07% (n = 93,000). Integrin beta-2 (Homo sapiens) + Integrin alpha-M (Homo sapiens), P05107+P11215. activation, % at 10 µM. ATPlite luminescence;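 active = 10 µM primary screen giving 50% or more activity, confirmed by 40% or more on retest at that dose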
Starred values were filed as active, the others as inactive; / = no result shown; + = active, no number; [ ] = another dose, or the depositor's remark. An excerpt weighted towards active compounds, which were near 1.3% of everything screened.

SMILES	CD11b adhes inh	EphB4 ephrin blk	Rev-RRE block	Smad3 FoxH1 inh	Phagocyt inh	Mac1 fbg enh
Cn1cnnc1SCC(=O)NN(c1ccccc1)c1ccccc1	/	/	/	/	27*[artifact]	/
CCN(CC)c1ccc2cc(NC(=O)CCC(=O)O)c(=O)oc2c1	-4	/	/	7	/	1
CC1CCN(CC(=O)N2c3ccccc3Sc3cc4ccccc4cc32)CC1	/	/	/	2	/	/
CCC(Sc1nc2c(cnn2-c2ccc(Cl)cc2)c(=O)[nH]1)C(=O)OC (centres undefined)	22	/	/	-2	0	8
COc1cc(/C=C(\C#N)c2nc3ccc(C)cc3[nH]2)c([N+](=O)[O-])cc1OC	-10	-1	9	/	-2	-3
CNc1ccc(Br)cc(C(=O)/C=C/c2cccc(OC)c2)c1=O	/	12	53*	2	/	/
COc1ccccc1/C=c1\sc2nc(-c3ccco3)nn2c1=O	-26	-5	-3	7	-1	-6
CN(C)C(=O)C1CCN(Cc2c[nH]c3ccccc23)CC1	/	/	/	12	/	/
N[C@@H](CNO)C(=O)O	/	/	/	-1	/	/
CCOc1ccc(N=C2NC(=O)S/C2=C\c2ccc(N(C)C)cc2)cc1	57	-13	118*[fluorescence artefact?]	/	-2	-7
COC(=O)c1ccc(/C=C(\C#N)c2nc3ccccc3s2)cc1	/	2	31	24	/	/
CCOc1ccccc1C(=O)N[C@H](C(=O)OCc1cc([N+](=O)[O-])cc2c1OCOC2)C(C)C	20	/	/	/	-3	1
Cc1cc(Br)ccc1NC(=S)Nc1cccc([N+](=O)[O-])c1	99*	/	/	/	-9	-10
CC(C)c1ccc(/C=C2\CC/C(=C\C=N\N(C)C)C2=O)cc1	19	1	46*	3	0	4
N#CC(c1ccccc1)c1ccc(C(=O)c2ccc(F)cc2)cc1 (centres undefined)	87*	-2	21	-5	-2	-7
C=C(C)c1ccc(C(C)(C)NC(=O)N2CCN(C)CC2)cc1	-4	-9	0	71*	-3	3
Cc1cccc(N2C(=O)c3cccc4c(N(C)CCO)ccc(c34)C2=O)c1	8	5	129*[fluorescence artefact?]	20	1	-3
O=C(O)C1C2CCC(O2)C1C(=O)Nc1cccc(F)c1 (centres undefined)	-6	1	13	/	-1	-2
CC1=NNC(=S)NCCCN2CCN(CCCNC(=S)NN=C(C)C=NNC(=S)NCCCN3CCN(CCCNC(=S)NN=C1)CC3)CC2	/	/	/	19	/	/
COc1cccc(C2=CC(c3ccccc3)n3nnnc3N2)c1 (centres undefined)	/	-6	12	/	/	/
CC(=Nc1cccc(O)c1)c1sc2ccccc2c1O	0	-3	48*	0	0	-1
CC(C)(C)NS(=O)(=O)c1ccc(CCC(=O)N2CCOCC2)cc1	-11	2	2	6	22*[artifact]	3
CN(C)c1ccc(O)c2c1CC1CC3[C@@H](N(C)C)C(=O)C(C(N)=O)=C(O)[C@]3(O)C(=O)C1=C2O (some centres undefined)	/	/	/	55*[fluorescence artefact?]	/	/
NS(=O)(=O)c1ccc(NCc2cnc3ccccc3c2)cc1	/	/	/	102*	/	/
N[C@@H](Cc1c[nH]c2ccc([N+](=O)[O-])cc12)C(=O)O	/	/	/	2	/	/
O=C(N/N=C1/C(=O)c2cccc3cccc1c23)c1ccc(Cl)cc1	35	25*	2	/	0	20
Cc1[nH]c2ccccc2c1/C=C/c1cc[n+](C)cc1	/	2	138*[fluorescence artefact?]	/	/	/
